A short description of assay [1]: Antiproliferative activity against human CNE2 cells after 48 hrs by SRB assay. Format: functional, cell-based. The following applies: CNE-2, 48 h. In outline:
(§1)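 SRB assay on cells in RPMI-1640 with 2 mM glutamine, 10% FBS and penicillin/streptomycin at 37 °C and 5% CO2. Seeded at 5000 cells/well and grown 24 h, then compounds added in triplicate (DMSO 0.5% final) for 48 h. Fixed with TCA at 4 °C for 1 h, stained with SRB, dye dissolved in 10 mM Tris pH 10.4, OD read at 515 nm. IC50 from nonlinear dose-response fit; experiments run at least twice.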
For orientation: The SRB assay estimates cell density from bound dye.

The target of assay [2] is T1, RAC-alpha serine/threonine-protein kinase (Homo sapiens, UniProt P31749). Nature of the assay: Inhibition of AKT1-mediated GSK3beta phosphorylation in human A549 cells incubated for 12 hrs by Western blot. The assay is classed as cell-based. Summed up:
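A549 cells grown to 70% confluence, exposed 12 h to compound at 0.125–1.0 µM. Lysed in NP-40 buffer with protease inhibitors, then equal protein run on 10% SDS-PAGE and transferred to PVDF. Probed with anti-phospho-GSK3β (S9) at 1:1000 overnight at 4 °C, then HRP secondary at 1:5000.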
(In western blotting, separated proteins are transferred to a membrane and probed.)

Assay [3] concerns the target T1, RAC-alpha serine/threonine-protein kinase. Nature of the assay: Inhibition of AKT1 by AKT1/PKBalpha KinEASE FP fluorescein green assay. Summed up: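 Kinase reaction with Akt1 enzyme (amount giving 70% activity) and STK Substrate 3 (10 µM final) in 50 mM HEPES pH 7.2, 0.01% BSA, 5 mM MgCl2, 1 mM DTT, preincubated with compound 10 min at 25 °C. ATP (100 µM final) starts reaction, run 1 h at 25 °C. Stopped with phospho-STK tracer plus antibody, 6 h, then FP read (ex 470/em 530 nm). IC50 by nonlinear fit; triplicates, repeated twice.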

Assay [4] has as its system HepG2. Nature of the assay: Antiproliferative activity against human HepG2 cells after 48 hrs by SRB assay. Format: functional, cell-based. Particulars: HepG2, 48 h. In outline: as §1
Assay [5] has as its system SW480. Nature of the assay: Antiproliferative activity against human SW480 cells after 48 hrs by SRB assay. Format: functional, cell-based. The following applies: SW480, 48 h. Summed up:
as §1

Assay [6] can be described thus: Inhibition of TNFalpha-induced NF-kappaB translocation in human A549 cells incubated at 37 degC for 30 mins by high content analysis based immunofluorescence assay. The assay is classed as cell-based. Particulars: A549, 0.5 h. In outline: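 A549 cells at 2000/well grown 24 h, then compound added in duplicate (DMSO 0.5% final) for 30 min at 37 °C. Stimulated with TNFα at 10 ng/mL final for 30 min, then fixed with 4% paraformaldehyde and permeabilized with Triton X-100. Stained with anti-p65 and DyLight 488 secondary plus Hoechst, imaged on ArrayScan. Nuclear minus cytoplasmic intensity, background-subtracted, given as % of TNFα-only control. IC50 from this; repeated at least twice.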

Assay [7] relates to MCF7. Nature of the assay: Antiproliferative activity against human MCF7 cells after 48 hrs by SRB assay. Format: functional, cell-based. The following applies: MCF7, 48 h. In outline:
as §1

The test system of assay [8] is A549. Kind of assay: Antiproliferative activity against human A549 cells after 48 hrs by SRB assay. The assay is classed as functional, cell-based. Particulars: A549, 48 h. Summed up: as §1

Structures are written as SMILES.

This note sets out measurements from ChEMBL document CHEMBL2062524, “Synthesis, cytotoxicity of new 4-arylidene curcumin analogues and their multi-functions in inhibition of both NF-κB and Akt signalling” (Eur J Med Chem, 2012).

T1 sequence (P31749 whole entry): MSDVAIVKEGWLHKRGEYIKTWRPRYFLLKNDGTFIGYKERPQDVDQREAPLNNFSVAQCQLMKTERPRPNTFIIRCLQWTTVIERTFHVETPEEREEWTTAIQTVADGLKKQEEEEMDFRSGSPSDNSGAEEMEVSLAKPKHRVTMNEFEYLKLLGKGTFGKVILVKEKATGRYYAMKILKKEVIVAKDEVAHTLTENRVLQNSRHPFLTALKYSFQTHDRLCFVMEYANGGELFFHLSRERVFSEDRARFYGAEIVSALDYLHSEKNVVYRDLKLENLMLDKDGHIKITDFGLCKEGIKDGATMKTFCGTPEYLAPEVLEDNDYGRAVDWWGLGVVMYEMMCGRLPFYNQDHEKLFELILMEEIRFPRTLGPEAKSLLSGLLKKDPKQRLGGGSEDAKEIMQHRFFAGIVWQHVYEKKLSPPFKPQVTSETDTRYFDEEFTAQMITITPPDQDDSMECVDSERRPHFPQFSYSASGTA

`COc1cc(C=C(C(=O)/C=C/c2cccc(OC)c2OC)C(=O)/C=C/c2cccc(OC)c2OC)ccc1O`: the IC50 (usually the concentration that gives 50% inhibition) in assay [1] is 0.28 µM; in assay [3], 0.81 µM; in assay [4] it was 0.2 µM; in assay [5], 0.43 µM; in assay [6], 1.71 µM; in assay [7], 0.48 µM. The compound further showed a concentration for half-maximal inhibition (IC50) in assay [8] of 0.13 µM. Also, the inhibition result in assay [2] was “Dose-dependent effect”.

Consider `COc1ccc(/C=C/C(=O)C(=Cc2ccc(OC)c(O)c2)C(=O)/C=C/c2ccc(OC)cc2OC)c(OC)c1`, for which the IC50 was found to be 0.76 µM in assay [1]; 1.66 µM in assay [3]; 0.39 µM in assay [4]; 1.37 µM in assay [5]; 12.3 µM in assay [6]; 1.6 µM in assay [7]. Inhibition in assay [8] was half-maximal at 0.38 µM (IC50).

As for `COc1ccc(OC)c(/C=C/C(=O)C(=Cc2cc(Br)c(O)c(OC)c2)C(=O)/C=C/c2cc(OC)ccc2OC)c1`, the IC50 in assay [1] was found to be 0.42 µM; in assay [3] it was 5.02 µM; in assay [4], 0.28 µM; in assay [5] it was 0.49 µM; in assay [6] it was 4.19 µM; in assay [7], 0.58 µM. The compound also gave an IC50 in assay [8] of 0.22 µM.
